Compounds with a hit are over-represented: about 1.8% of the library has one in this group of screens.
DNMT1 inh – human DNMT1 methyltransferase inhibitors, primary screen, biochemical, molecular beacon, fluorescence, HinP1I cleavage, uHTS; DNA (cytosine-5)-methyltransferase 1 (Homo sapiens), P26358; inhibition (reported as % activation of signal), % at 10 µM; actives 0.83% (n = 360,000); AID 588458, 2011; in the data active = inhibition above about 50%
Scp1 inh – Scp-1 phosphatase inhibitors, primary screen, biochemical, colorimetric, uHTS; Carboxy-terminal domain RNA polymerase II polypeptide A small phosphatase 1 (Homo …; Recombinant Scp1, phosphopeptide, malachite green phosphate absorbance; inhibition, % at 20 µM; actives 0.88% (n = 340,000);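 active = inhibition above about 50% at 20 µM, limit read from the data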;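 also: plate controls were DMSO wells with enzyme for no effect and wells lacking enzyme for full effect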
Target sequence (Q9GZU7 76-261 limits assumed): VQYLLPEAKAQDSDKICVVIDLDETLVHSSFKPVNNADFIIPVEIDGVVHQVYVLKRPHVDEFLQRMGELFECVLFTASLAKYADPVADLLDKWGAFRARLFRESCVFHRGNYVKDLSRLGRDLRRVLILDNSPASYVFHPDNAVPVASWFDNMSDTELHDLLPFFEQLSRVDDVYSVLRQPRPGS
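Incubation: 45 min enzyme reaction at room temperature / System: truncated SCP-1 phosphatase (76-261aa) / Reagent: Phospho 17-mer peptide substrate / Buffer or medium: Acidic Tris acetate buffer with magnesium and detergent / Signal: absorbance at 630 nm / Doses: one concentration, 20 µM, with 1.0% DMSO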
STEP block – STEP phosphatase inhibitors, primary screen, biochemical, fluorescence intensity, uHTS. Tyrosine-protein phosphatase non-receptor type 5 (Homo sapiens), P54829. recombinant STEP, OMFP fluorogenic substrate. inhibition, % at 20 µM. actives 0.25% (n = 360,000). AID 588621, 2011;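 active = inhibition at 20 µM, scaled per plate between control wells, above about 37%, limit read from the data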;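 also: 0% = DMSO with enzyme and substrate and 100% = substrate only without enzyme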
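medium = Bis-Tris buffer pH 6.0, 2.5 mM DTT, 0.005% Tween 20 | test system = STEP (striatal-enriched tyrosine phosphatase) enzyme, cell-free | measure = normalized % inhibition | compound dosing = 20 µM, 1% DMSO | also added = 25 µM OMFP | schedule = reaction 20 min, ambient temperature | measured by = fluorescence read at 480 nm ex / 540 nm em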
SUMO1 PPI mod – modulators of SUMO1 protein-protein interactions, primary screen, biochemical, uHTS; Small ubiquitin-related modifier 1 (Homo sapiens), P63165; SUMO1 binding to a labelled peptide, TR-FRET, 1 h; inhibition, % at 20 µM; actives 0.33% (n = 360,000); AID 602429, 2012; in the data active = inhibition above about 37%
Target sequence (P63165 whole entry, looked up): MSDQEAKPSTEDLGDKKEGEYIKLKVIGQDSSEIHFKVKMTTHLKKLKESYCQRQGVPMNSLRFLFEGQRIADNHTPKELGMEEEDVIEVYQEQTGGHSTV
LMPTP block – LMPTP phosphatase inhibitors, primary screen, biochemical, fluorescence intensity, uHTS. Low molecular weight phosphotyrosine protein phosphatase (Homo sapiens), P24666. recombinant LMPTP-A, OMFP fluorogenic substrate. inhibition, % at 20 µM. actives 0.22% (n = 360,000). AID 651560, 2012;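 active = compounds that cut the enzyme signal by at least half of the control window in the single-dose screen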;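 also: plate controls were DMSO wells with enzyme plus substrate for no effect and substrate without enzyme for full effect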
Target sequence (P24666 whole entry, looked up): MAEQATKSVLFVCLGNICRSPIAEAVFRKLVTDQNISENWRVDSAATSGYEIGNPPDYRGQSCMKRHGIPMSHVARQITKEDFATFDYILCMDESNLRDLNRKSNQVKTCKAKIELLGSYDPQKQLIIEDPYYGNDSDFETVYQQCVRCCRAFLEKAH
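Assay system: LMPTP-A, protein tyrosine phosphatase of low molecular weight / Medium: pH 6.0 Bis-Tris buffer with DTT and Triton X-100 / Schedule: 50 min enzyme reaction at room temperature, protected from light / Measured by: endpoint fluorescence intensity from OMFP dephosphorylation / Read-out basis: % inhibition relative to no-enzyme and uninhibited control wells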
Scp-1 conf – Scp-1 phosphatase inhibitors, retest, confirmation, biochemical, colorimetric, single concentration; shares compounds with Scp1 inh; recombinant SCP-1 catalytic domain, phosphate release, malachite green absorbance; inhibition, % at 20 µM; actives 61% (n = 2,500); AID 540281, 2011;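 also: plate controls were DMSO with enzyme for no effect and buffer wells lacking enzyme for full effect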
MG interference – colorimetric readout interference by compounds, confirmation, artefact control for Scp-1 inhibitor project, biochemical, single concentration. apparent inhibition (interference), % at 20 µM. Colorimetric interference counterscreen, malachite green absorbance 630 nm. shares compounds with Scp1 inh. 2,500 tested, under 10 active;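 also: compounds added after enzyme reaction finished so only phosphate colour detection is probed; plate controls were DMSO wells with completed Scp-1 reaction for no effect and substrate wells lacking enzyme for full effect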
Scp-1 Tm shift – Scp-1 binding by thermal shift, confirmation, orthogonal assay for Scp-1 inhibitor project, biophysical, differential scanning fluorimetry. AID 540329, 2011. thermal shift relative to vanadate control, % at 40 µM. actives 25% (n = 1,500). shares compounds with Scp1 inh. Recombinant SCP1, Sypro Orange thermal shift Tm;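 active = substances whose mean melting-temperature shift, as a percentage of the reference inhibitor's shift, reaches about 5.3%, limit read from the data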;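 also: 0% = Tm of DMSO wells and 100% = Tm with sodium orthovanadate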
Starred values were filed as active, the others as inactive; . = no result shown.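 The calls were made as follows, unless noted: active = inhibition of at least 30% at 20 µM; inactive = the rest.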

SMILES | DNMT1 inh | Scp1 inh | STEP block | SUMO1 PPI mod | LMPTP block | Scp-1 conf | MG interference | Scp-1 Tm shift
CN(C)S(=O)(=O)N(Cc1ccc(Br)cc1)c1ccccc1 | -4 | -11 | 2 | -2 | 2 | . | . | .
CCOC(=O)C1=C(C)Nc2ccccc2N/C1=N\S(=O)(=O)c1cc(C(=O)O)ccc1Cl | 39 | 50* | 10 | 10 | 7 | 41* | -19 | -5
NN1C(=O)/C(=C2/Sc3ccccc3N2CCCS(=O)(=O)O)SC1=S | 30 | 84* | 29 | -7 | 0 | 73* | 2 | -11
CC1(C(O)(C#CC[N+]2(C)CCCCC2)c2ccccc2)CCCC1 (configuration not stated) | -2 | 98* | -1 | 0 | 0 | 94* | -8 | -7
O=C(Nc1ccc2oc(=O)ccc2c1)c1ccc(-c2ccc(Cl)cc2)o1 | 42 | 0 | 3 | -3 | 6 | . | . | .
CCCN(C(=O)c1cc2c(s1)CCC2)c1c(N)n(Cc2ccccc2)c(=O)[nH]c1=O | 53* | 53* | -1 | 6 | 12 | 46* | -17 | -3
O=C(C[C@H]1CC[C@@H]2[C@H](COC[C@@H](O)CN2Cc2ccc(Cl)cc2)O1)NCCc1ccccc1 | . | . | . | 4 | -2 | . | . | .
COc1ccc(Br)cc1C(=O)N/N=C/c1ccc([N+](=O)[O-])cc1 | 15 | 99* | 21 | -1 | 43 | 33* | -7 | 2
COc1ccccc1C(C)NC(=O)c1cc(=O)[nH]c2ccccc12 (configuration not stated) | 0 | 74* | -2 | 0 | 1 | -2 | -8 | .
O=C(CN1C(=O)S/C(=C\c2ccc(O)c([N+](=O)[O-])c2)C1=O)Nc1ccc(N2CCOCC2)cc1 | 0 | 62* | 12 | -12 | 22 | 60* | -2 | 2
COCCCNC(=O)c1cc2cc(Br)ccc2oc1=O | 0 | 1 | -3 | -20 | 1 | . | . | .
NC(=O)COc1ccc(-n2cnnn2)cc1 | 26 | 68* | 6 | 2 | 11 | 52* | -12 | -2
O=C(NCCc1c[nH]c2ccccc12)c1cc(Cl)c2c(c1)OCO2 | -7 | 52* | 0 | 7 | 3 | -3 | -10 | .
CCOC(=O)[C@]12CCCC=C1N(Cc1ccccc1)C(=O)[C@H](CC(=O)NCCCOC)C2 | . | . | . | 4 | 0 | . | . | .
O=C(COC(=O)c1cc(=O)[nH]c2ccccc12)NC(=O)NC1CCCCC1 | 1 | -6 | -2 | -6 | 1 | -19 | -16 | .
COC(=O)c1ccc(NC(=O)CSC2=Nc3ccccc3C3CC=NN23)cc1 (configuration not stated) | -11 | -11 | 2 | -3 | -1 | . | . | .
O=C1C(Cl)=C(NCCCO)C(=O)c2ccccc21 | -9 | 1 | 1 | -31 | 4 | . | . | .
CC(=O)NCCNC(=O)C1(C)Cc2c(-c3cccc(C(F)(F)F)c3)ccnc2O1 (configuration not stated) | 3 | . | -2 | 2 | -1 | . | . | .
COc1cccc(C(=O)Nc2nnc(SCC(=O)Nc3ccc(NC(C)=O)cc3)s2)c1 | 0 | -8 | 0 | 17 | 0 | . | . | .
